{"source": "ChEMBL document CHEMBL1649427", "about": "“Inactivation of the glycoside hydrolase NagZ attenuates antipseudomonal beta-lactam resistance in Pseudomonas aeruginosa” (Antimicrob Agents Chemother, 2009)", "key": {"[1]": {"test_system": "Pseudomonas aeruginosa", "experiment": "Antimicrobial activity against Pseudomonas aeruginosa PAO1 harboring deltaampD::lox deltaampDh2::lox delta ampDh3::lox after 18 hrs by Etest", "type": "functional", "settings": "PAO1, 18 h", "method_in_brief": "(§1)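 Etest strips on Mueller-Hinton agar plates, run per the manufacturer's recommendations; MICs determined in triplicate.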"}, "[2]": {"test_system": "Pseudomonas aeruginosa", "experiment": "Antimicrobial activity against nagZ gene-deficient Pseudomonas aeruginosa PAO1 after 18 hrs by Etest", "type": "functional", "settings": "PAO1, 18 h", "method_in_brief": "(§2)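 Strains are P. aeruginosa PAO1 and its insertional nagZ-inactivated derivative. MICs were read from Etest strips on Mueller-Hinton agar, following the manufacturer's recommendations. Each determination was done in triplicate.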"}, "[3]": {"test_system": "Pseudomonas aeruginosa", "experiment": "Antimicrobial activity against Pseudomonas aeruginosa PAO1 after 18 hrs by Etest", "type": "functional", "settings": "PAO1, 18 h", "method_in_brief": "as §2"}, "[4]": {"test_system": "Pseudomonas aeruginosa", "experiment": "Antimicrobial activity against Pseudomonas aeruginosa PAO1 harboring deltaampD::lox deltaampDh2::lox deltaampDh3::lox deltanagZ::Gm after 18 hrs by Etest", "type": "functional", "settings": "PAO1, 18 h", "method_in_brief": "as §1"}, "[5]": {"test_system": "Pseudomonas aeruginosa", "experiment": "Ratio of MIC for Pseudomonas aeruginosa PAO1 harboring deltaampD::lox deltaampDh2::lox deltaampDh3::lox to MIC for Pseudomonas aeruginosa PAO1 harboring deltaampD::lox deltaampDh2::lox deltaampDh3::lox deltanagZ::Gm"}, "[6]": {"test_system": "Pseudomonas aeruginosa", "experiment": "Antimicrobial activity against nagZ gene-deficient Pseudomonas aeruginosa PAO1 after 18 hrs by broth microdilution method", "type": "functional", "settings": "PAO1, 18 h", "method_in_brief": "(§3)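 CLSI broth microdilution in cation-adjusted Mueller-Hinton medium with serial β-lactam dilutions. Each well holds 200 μl broth inoculated with ~10⁴ cells from starter cultures at OD600 ~0.5. Plates shaken at 37°C for 18 h. The MIC is read as the lowest antibiotic concentration showing no growth. Triplicate determinations.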"}, "[7]": {"test_system": "Pseudomonas aeruginosa", "experiment": "Antimicrobial activity against ampDDh3 gene-deficient Pseudomonas aeruginosa PAO1 after 18 hrs by broth microdilution method in presence of 0.5 mM nagZ inhibitor EtBuPUG", "type": "functional", "settings": "PAO1, 18 h", "method_in_brief": "(§4)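 Wells are then inoculated with 100 μl culture and incubated 18 h at 37°C. The MIC is the lowest concentration with no growth. Triplicate determinations.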"}, "[8]": {"test_system": "Pseudomonas aeruginosa", "experiment": "Antimicrobial activity against Pseudomonas aeruginosa PAO1 after 18 hrs by using 30 ug/disk by agar diffusion method in presence of 0.5 mM nagZ inhibitor EtBuPUG", "type": "functional", "method_in_brief": "(§5)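 Cultures grown in Mueller-Hinton broth at 37°C to OD600 ~0.5, pelleted, resuspended in 2 ml broth and streaked on Mueller-Hinton agar. […] Inhibition zone diameter measured after overnight incubation at 37°C. Triplicate determinations.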"}, "[9]": {"test_system": "Pseudomonas aeruginosa", "experiment": "Antimicrobial activity against ampD gene-deficient Pseudomonas aeruginosa PAO1 after 18 hrs by broth microdilution method in absence of EtBuPUG", "settings": "PAO1, 18 h"}, "[10]": {"test_system": "Pseudomonas aeruginosa", "experiment": "Antimicrobial activity against ampDh2 and ampDh3 gene-deficient Pseudomonas aeruginosa PAO1 after 18 hrs by broth microdilution method in presence of 0.5 mM nagZ inhibitor EtBuPUG", "type": "functional", "settings": "PAO1, 18 h", "method_in_brief": "as §4"}, "[11]": {"test_system": "Pseudomonas aeruginosa", "experiment": "Antimicrobial activity against ampD gene-deficient Pseudomonas aeruginosa PAO1 after 18 hrs by broth microdilution method in presence of 0.5 mM nagZ inhibitor EtBuPUG", "type": "functional", "settings": "PAO1, 18 h", "method_in_brief": "as §4"}, "[12]": {"test_system": "Pseudomonas aeruginosa", "experiment": "Antimicrobial activity against ampDh2 gene-deficient Pseudomonas aeruginosa PAO1 using 30 ug/disk by agar diffusion method in presence of 0.5 mM nagZ inhibitor EtBuPUG", "type": "functional", "method_in_brief": "as §5"}, "[13]": {"test_system": "Pseudomonas aeruginosa", "experiment": "Antimicrobial activity against Pseudomonas aeruginosa PAO1 harboring deltaampD::lox deltaampDh2::lox delta ampDh3::lox and plasmid pUCP27 after 18 hrs by Etest", "type": "functional", "settings": "PAO1, 18 h", "method_in_brief": "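Etest strips on Mueller-Hinton agar supplemented with 75 μg/ml tetracycline to maintain the vector or complementation plasmid, run per the manufacturer's recommendations; triplicate determinations.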"}, "[14]": {"test_system": "Pseudomonas aeruginosa", "experiment": "Antimicrobial activity against ampDh2 and ampDh3 gene-deficient Pseudomonas aeruginosa PAO1 after 18 hrs by broth microdilution method", "type": "functional", "settings": "PAO1, 18 h", "method_in_brief": "as §4"}, "[15]": {"test_system": "Pseudomonas aeruginosa", "experiment": "Antimicrobial activity against ampDh3 gene-deficient Pseudomonas aeruginosa PAO1 after 18 hrs by broth microdilution method in presence", "type": "functional", "settings": "PAO1, 18 h", "method_in_brief": "as §4"}, "[16]": {"test_system": "Pseudomonas aeruginosa", "experiment": "Antimicrobial activity against ampDh2 gene-deficient Pseudomonas aeruginosa PAO1 after 18 hrs by broth microdilution method in presence of 0.5 mM nagZ inhibitor EtBuPUG", "type": "functional", "settings": "PAO1, 18 h", "method_in_brief": "as §4"}, "[17]": {"test_system": "Pseudomonas aeruginosa", "experiment": "Antimicrobial activity against Pseudomonas aeruginosa PAO1 after 18 hrs by broth microdilution method", "type": "functional", "settings": "PAO1, 18 h", "method_in_brief": "as §3"}, "[18]": {"test_system": "Pseudomonas aeruginosa", "experiment": "Antimicrobial activity against ampDDh2 gene-deficient Pseudomonas aeruginosa PAO1 after 18 hrs by broth microdilution method in presence", "type": "functional", "settings": "PAO1, 18 h", "method_in_brief": "as §4"}, "[19]": {"test_system": "Pseudomonas aeruginosa", "experiment": "Antimicrobial activity against ampDh3 gene-deficient Pseudomonas aeruginosa PAO1 after 18 hrs by broth microdilution method in presence of 0.5 mM nagZ inhibitor EtBuPUG", "type": "functional", "settings": "PAO1, 18 h", "method_in_brief": "as §4"}, "[20]": {"test_system": "Pseudomonas aeruginosa", "experiment": "Antimicrobial activity against ampDDh2 and ampDh3 gene-deficient Pseudomonas aeruginosa PAO1 after 18 hrs by broth microdilution method in presence of 0.5 mM nagZ inhibitor EtBuPUG", "type": "functional", "settings": "PAO1, 18 h", "method_in_brief": "as §4"}, "[21]": {"test_system": "Pseudomonas aeruginosa", "experiment": "Antimicrobial activity against ampDDh2 gene-deficient Pseudomonas aeruginosa PAO1 after 18 hrs by broth microdilution method in presence of 0.5 mM nagZ inhibitor EtBuPUG", "type": "functional", "settings": "PAO1, 18 h", "method_in_brief": "as §4"}, "[22]": {"test_system": "Pseudomonas aeruginosa", "experiment": "Antimicrobial activity against ampDDh3 gene-deficient Pseudomonas aeruginosa PAO1 after 18 hrs by broth microdilution method in presence", "type": "functional", "settings": "PAO1, 18 h", "method_in_brief": "as §4"}, "[23]": {"test_system": "Pseudomonas aeruginosa", "experiment": "Antimicrobial activity against Pseudomonas aeruginosa PAO1 after 18 hrs by broth microdilution method in presence of 0.5 mM nagZ inhibitor EtBuPUG", "type": "functional", "settings": "PAO1, 18 h", "method_in_brief": "as §4"}, "[24]": {"test_system": "Pseudomonas aeruginosa", "experiment": "Antimicrobial activity against ampDDh2 and ampDh3 gene-deficient Pseudomonas aeruginosa PAO1 after 18 hrs using […] by agar diffusion method", "type": "functional", "method_in_brief": "as §5"}, "[25]": {"test_system": "Pseudomonas aeruginosa", "experiment": "Antimicrobial activity against ampDh2 gene-deficient Pseudomonas aeruginosa PAO1 after 18 hrs by broth microdilution method in absence of EtBuPUG", "settings": "PAO1, 18 h"}, "[26]": {"test_system": "Pseudomonas aeruginosa", "experiment": "Antimicrobial activity against Pseudomonas aeruginosa PAO1 harboring deltaampD::lox deltaampDh2::lox deltaampDh3::lox after 18 hrs by broth microdilution method", "type": "functional", "settings": "PAO1, 18 h", "method_in_brief": "as §3"}, "[27]": {"test_system": "Pseudomonas aeruginosa", "experiment": "Antimicrobial activity against Pseudomonas aeruginosa PAO1 harboring deltaampD::lox deltaampDh2::lox delta ampDh3::lox after 18 hrs by broth microdilution method", "type": "functional", "settings": "PAO1, 18 h", "method_in_brief": "as §3"}}, "data": [{"compound": "C[C@@H](O)[C@H]1C(=O)N2C(C(=O)O)=C(SCCNC=N)C[C@H]12", "note": "[IMIPENEM ANHYDROUS]", "values": [{"measurement": "MIC", "setting": "[1]", "value": 1.5, "unit": "µg/mL"}, {"measurement": "MIC", "setting": "[2]", "value": 2, "unit": "µg/mL"}, {"measurement": "MIC", "setting": "[3]", "value": 3, "unit": "µg/mL"}, {"measurement": "MIC", "setting": "[4]", "value": 1.5, "unit": "µg/mL"}]}, {"compound": "CO/N=C(\\C(=O)N[C@@H]1C(=O)N2C(C(=O)[O-])=C(C[N+]3(C)CCCC3)CS[C@H]12)c1csc(N)n1", "values": [{"measurement": "MIC", "setting": "[1]", "value": 12, "unit": "µg/mL"}, {"measurement": "MIC", "setting": "[2]", "value": 0.38, "unit": "µg/mL"}, {"measurement": "MIC", "setting": "[3]", "value": 0.5, "unit": "µg/mL"}, {"measurement": "Ratio", "setting": "[5]", "value": 4}, {"measurement": "MIC", "setting": "[4]", "value": 3, "unit": "µg/mL"}]}, {"compound": "C[C@H]1[C@H](NC(=O)/C(=N\\OC(C)(C)C(=O)O)c2csc(N)n2)C(=O)N1S(=O)(=O)O", "note": "[AZTREONAM]", "values": [{"measurement": "MIC", "setting": "[6]", "value": 0.25, "unit": "µg/mL"}, {"measurement": "MIC", "setting": "[7]", "value": 8, "unit": "µg/mL"}, {"measurement": "inhibition zone (IZ)", "setting": "[8]", "value": 15.1, "unit": "mm"}, {"measurement": "MIC", "setting": "[4]", "value": 4, "unit": "µg/mL"}, {"measurement": "MIC", "setting": "[9]", "value": 6, "unit": "µg/mL"}, {"measurement": "MIC", "setting": "[10]", "value": 0.25, "unit": "µg/mL"}, {"measurement": "MIC", "setting": "[11]", "value": 3, "unit": "µg/mL"}, {"measurement": "inhibition zone (IZ)", "setting": "[12]", "value": 14, "unit": "mm"}, {"measurement": "MIC", "setting": "[13]", "value": 6, "unit": "µg/mL"}, {"measurement": "MIC", "setting": "[14]", "value": 0.5, "unit": "µg/mL"}, {"measurement": "MIC", "setting": "[15]", "value": 1.5, "unit": "µg/mL"}, {"measurement": "MIC", "setting": "[16]", "value": 0.25, "unit": "µg/mL"}, {"measurement": "MIC", "setting": "[17]", "value": 1, "unit": "µg/mL"}, {"measurement": "MIC", "setting": "[18]", "value": 16, "unit": "µg/mL"}, {"measurement": "MIC", "setting": "[19]", "value": 0.75, "unit": "µg/mL"}, {"measurement": "MIC", "setting": "[20]", "value": 12, "unit": "µg/mL"}, {"measurement": "MIC", "setting": "[21]", "value": 8, "unit": "µg/mL"}, {"measurement": "MIC", "setting": "[22]", "value": 16, "unit": "µg/mL"}, {"measurement": "MIC", "setting": "[23]", "value": 0.25, "unit": "µg/mL"}, {"measurement": "inhibition zone (IZ)", "setting": "[24]", "value": 10.7, "unit": "mm"}, {"measurement": "MIC", "setting": "[25]", "value": 1, "unit": "µg/mL"}]}, {"compound": "O=C(O)c1cn(C2CC2)c2cc(N3CCNCC3)c(F)cc2c1=O", "note": "[CIPROFLOXACIN]", "values": [{"measurement": "MIC", "setting": "[6]", "value": 0.2, "unit": "µg/mL"}, {"measurement": "MIC", "setting": "[26]", "value": 0.2, "unit": "µg/mL"}, {"measurement": "MIC", "setting": "[17]", "value": 0.2, "unit": "µg/mL"}, {"measurement": "MIC", "setting": "[27]", "value": 0.2, "unit": "µg/mL"}]}]}
